# pPAFAH inh – pPAFAH enzyme inhibitors, primary screen, biochemical, fluorescence polarization, human | Platelet-activating factor acetylhydrolase (Homo sapiens), Q13093 | recombinant pPAFAH, FP-rhodamine probe fluorescence polarization | inhibition, % at 3.39 µM | 1.5% of 330,000 active;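 active = inhibition above the mean inhibition across the screen plus 3 SD, cut at about 25% in these data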;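 note: inhibitors block binding of the rhodamine activity-based probe so polarization drops; 0% = enzyme with DMSO and 100% = wells lacking pPAFAH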
# Target sequence (Q13093 whole entry, looked up): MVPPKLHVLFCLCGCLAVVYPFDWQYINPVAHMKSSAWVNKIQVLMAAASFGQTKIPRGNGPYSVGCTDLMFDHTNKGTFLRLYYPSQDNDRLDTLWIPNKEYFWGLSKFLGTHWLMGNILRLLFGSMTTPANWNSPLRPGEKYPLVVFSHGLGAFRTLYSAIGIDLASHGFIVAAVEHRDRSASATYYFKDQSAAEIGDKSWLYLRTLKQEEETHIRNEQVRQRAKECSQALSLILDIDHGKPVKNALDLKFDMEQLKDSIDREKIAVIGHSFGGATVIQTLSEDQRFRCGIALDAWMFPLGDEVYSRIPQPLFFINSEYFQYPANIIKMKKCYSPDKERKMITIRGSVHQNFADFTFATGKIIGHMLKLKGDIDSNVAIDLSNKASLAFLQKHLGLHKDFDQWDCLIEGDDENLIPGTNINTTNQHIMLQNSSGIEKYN
# PAFAH1B2 FP inh – PAFAH1B2 enzyme inhibitors, primary screen, biochemical, fluorescence polarization, human. 1.2% of 340,000 active. inhibition, % at 3.39 µM. Platelet-activating factor acetylhydrolase IB subunit alpha2 (Homo sapiens), P68402. recombinant PAFAH1B2, FP-rhodamine activity probe;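 active = inhibition above the mean of all tested compounds plus 3 SD, cut at about 24% in these data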;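 note: 0% = enzyme with DMSO and 100% = wells lacking PAFAH1B2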
# PAFAH1B3 FP inh – PAFAH1B3 enzyme inhibitors, primary screen, biochemical, fluorescence polarization, human; Platelet-activating factor acetylhydrolase IB subunit alpha1 (Homo sapiens), Q15102; recombinant PAFAH1B3, FP-rhodamine probe; inhibition, % at 3.39 µM; 0.28% of 340,000 active; AID 492972, 2010;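 active = inhibition above the screen-wide average of all tested compounds plus 3 SD, cut at about 25% in these data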;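 note: 0% = enzyme with DMSO only and 100% = wells lacking PAFAH1B3 protein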
# mABHD4 FP – ABHD4 inhibitors, primary screen, biochemical, fluorescence polarization, mouse; 0.54% of 370,000 active; inhibition, % at 8.92 µM; AID 720543, 2013; purified mABHD4, FP-Rh probe fluorescence polarization; (Lyso)-N-acylphosphatidylethanolamine lipase (Mus musculus), Q8VD66;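 active = inhibition exceeding the mean over every tested compound plus 3 SD, cut at about 30% in these data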;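 note: 0% = plate median of compound wells and 100% = S159A mutant with DMSO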
#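 assay system = mABHD4 protein | compound dosing = single nominal dose of 8.92 µM, 0.89% DMSO final | read-out basis = percent inhibition of probe binding, normalized to plate controls | schedule = Enzyme–compound pre-incubation 45 min, then probe 60 min, both 25 °C | detection = fluorescence polarization, excitation 525 nm, emission 598 nm, BODIPY TMR filters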
# HTRA1 inh – HTRA1 serine protease inhibitors, primary screen, biochemical, fluorescence polarization, HTS. Q92743. recombinant HTRA1, FP-rhodamine activity-based probe. inhibition, % at 5.96 µM. 0.5% of 340,000 active. AID 504803, 2011; in the data active = inhibition above about 36%;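 note: 0% = enzyme with DMSO and 100% = wells lacking enzyme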
# PAFAH2 FP inh – PAFAH2 enzyme inhibitors, primary screen, biochemical, fluorescence polarization, human; recombinant PAFAH2, FP-rhodamine activity probe; inhibition, % at 3.39 µM; 0.99% of 340,000 active; AID 492956, 2010;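 active = inhibition above the mean over all tested compounds plus 3 SD, cut at about 30% in these data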;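 note: inhibitors block probe labeling of enzyme so polarization drops; 0% = enzyme with DMSO and 100% = wells lacking PAFAH2 protein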
# Numbers without * were called inactive; . = no result given. An excerpt weighted towards active compounds, which were near 2.8% of everything screened.
SMILES,pPAFAH inh,PAFAH1B2 FP inh,PAFAH1B3 FP inh,mABHD4 FP,HTRA1 inh,PAFAH2 FP inh
Cc1cccc(OCCC(=O)OCC(=O)Nc2c(C)nn(-c3ccccc3)c2C)c1,29*,1,3,-7,5,3
CCCCNC(=O)C[C@H]1C[C@@]2(C(=O)OC)C(=C[C@H](C(C)C)O[C@@H]2C2CC2)N(CCC2=CCCCC2)C1=O,.,.,.,-4,.,.
COC(=O)C1=CN(c2cccc(C)c2)C=C(C(=O)OC)C1c1cc(OC)c(O)c([N+](=O)[O-])c1,29*,16,11,8,52*,7
O=C(NCCc1ccc(Cl)cc1)C1CCC(=O)N1Cc1ccc(F)cc1 (configuration not stated),-1,28*,1,-3,0,10
CCN(CC)C(=O)[C@H]1C[C@H](CC(=O)NCC23CC4CC(CC(C4)C2)C3)C(=O)N2CCc3c([nH]c4cc(-c5ccco5)ccc34)[C@]12C,-1,3,6,5,1,-3
Cc1ccccc1Nc1nc(N)nc(COC(=O)CCNS(=O)(=O)c2ccccc2)n1,28*,3,-2,-13,-11,5
C[C@H](O)[C@@H]1CN2CCc3c([nH]c4cccc(-c5ccccc5)c34)[C@@H]2C[C@@H]1N(C)C(=O)C1CCCCC1,.,.,.,7,.,.
COC(=O)[C@]12C[C@H](CC(=O)NCc3ccccc3)C(=O)N(Cc3ccco3)C1=C[C@H](C(C)(C)C)O[C@@H]2C,.,.,.,7,.,.
COc1ccc(/C=N\NC(=S)SCN2C(=O)C3CCC(C)(C2=O)C3(C)C)cc1 (configuration not stated),7,1,4,1,-1,12
O=C(NNC(=O)c1cc2ccccc2cc1O)c1cccs1,8,7,14,10,14,25
COc1ccc(CN2C(=O)c3ccccc3C2C(=O)NC2CCC(C)CC2)c(OC)c1 (configuration not stated),11,26*,11,-9,-3,1
CCCCCN1CCCCC(NC(=O)c2ccc(F)cc2)C1=O (configuration not stated),.,.,.,1,.,.
Cc1ccccc1NC(=O)Cn1c(NCC(C)O)nc2ccccc21 (configuration not stated),-2,-4,-2,1,0,-2
Cc1ccc(S(=O)(=O)NN2C(=O)/C(=C/c3cccn3C)SC2=S)cc1,61*,.,.,.,.,.
C[C@H]1COc2cc(Br)ccc2S(=O)(=O)N1Cc1cn(CCC2OCCO2)nn1,.,.,.,-2,.,.
Cc1ccc(C2=CCN(C)C(=O)N2c2ccc(Br)cc2)cc1,.,.,.,-18,.,.
COc1cc(NC(=O)COC(=O)/C=C/c2c(C)nn(C3CCS(=O)(=O)C3)c2Cl)cc(OC)c1OC (configuration not stated),1,2,2,7,-5,0
O=C(Nc1ccc(F)cc1)N[C@@H]1C[C@@H]2O[C@H](CO)CC[C@@H]2O[C@@H]1CCc1ccc(C2=CCCC2)cc1,.,.,.,-13,.,.
Cc1ccc(NC2=C/C(=N\S(=O)(=O)c3cccs3)c3ccccc3C2=O)c(C)c1,29*,30*,65*,.,53*,34*
O=C(NCCc1c[nH]c2ccccc12)[C@H](Cc1c[nH]c2ccccc12)NC1(C(=O)NC2CCCCC2)CCCCCCC1,.,.,.,-1,.,.
Cc1cccc(S(=O)(=O)Nc2ccc(-c3nc4ccc(C)cc4s3)cc2)c1,33*,-3,19,-92,-99,-29
COc1ccc(C2=CC3=C(Br)C(=O)C(C)(OC(=O)c4ccc(Cl)nc4)C(=O)C3=CO2)cc1 (configuration not stated),28*,.,.,.,.,.
CCc1cc(=O)oc2cc(C)cc(OCC(=O)NC(Cc3ccc(Cl)cc3)C(=O)O)c12 (configuration not stated),4,25*,6,-3,-3,7
CCS(=O)(=O)Nc1ccc2c(c1)C(=O)N(C)[C@@H]1CC[C@H](CC(=O)NCCOC)O[C@H]1CO2,.,.,.,-1,.,.
Cc1ccc(C)c(N2CCN(c3ncccc3[N+](=O)[O-])CC2)c1,28*,4,6,-11,1,2
SMILES,pPAFAH inh,PAFAH1B2 FP inh,PAFAH1B3 FP inh,mABHD4 FP,HTRA1 inh,PAFAH2 FP inh
O=C1CS/C(=C\S(=O)(=O)c2ccc(Cl)cc2)N1,4,25*,-3,10,-4,1
Cn1c(CN2CCCC2)nc2cc(NS(=O)(=O)c3ccc(Cl)cc3)ccc21,9,16,2,-7,-8,-11
NC1=NC(=O)/C(=C/c2cn(CCC(=O)O)nc2-c2ccc(Cl)cc2)S1,1,50*,6,-8,-1,5
O=C1C2C3C=CC(CO)(O3)C2C(=O)N1c1ccc(-c2ccccc2)cc1 (configuration not stated),28*,.,.,.,.,.
Cc1ccsc1C(=O)OCC(=O)NC1CCCC(C)C1C (configuration not stated),32*,5,6,3,-4,85*
CCOC(=O)[C@@]12CN(C(=O)OC(C)(C)C)CC=C1N(Cc1ccc(OC)cc1)C(=O)[C@H]2CC(=O)N1CCN(C(=O)c2ccco2)CC1,.,.,.,5,.,.
CC(Oc1ccc(Cl)cc1)C(=O)NNC(=S)NC(=O)c1ccco1 (configuration not stated),0,26*,3,4,7,6
O=[N+]([O-])c1cc([N+](=O)[O-])c2oc(-c3ccccc3)c(Br)c2c1O,.,43*,28*,.,-41,46*
COc1ccc(NS(=O)(=O)c2ccc(NS(=O)(=O)c3ccc(C)cc3)cc2)nn1,10,24*,11,7,3,6
Cc1ccc(S(=O)(=O)N2[C@@H](c3ccccc3)C(C(=O)O)=CC[C@H]2c2cccc(C)c2)cc1,2,38*,18,7,-7,6
Cc1ccc(Cn2cc(CN3[C@@H](CC(C)C)COc4cc(Br)ccc4S3(=O)=O)nn2)cc1,.,.,.,0,.,.
O=C1C(Cl)=C(NS(=O)(=O)c2ccc([N+](=O)[O-])cc2)C(=O)c2ccccc21,5,22,24,30*,13,17
CCCc1cc(=O)[nH]c(SCC(=O)NC2CCCc3ccccc32)n1 (configuration not stated),-1,26*,-3,-3,5,1
O=C(N1CCN(c2ccccn2)CC1)C(Cl)(Cl)Cl,-6,2,3,-3,-4,8
Cc1ccc(-c2nnc(SCC(=O)Nc3ccc4c(c3)OCCO4)n2-c2ccc(C)cc2)cc1,.,.,.,2,.,.
O=C(Nc1ccc(F)cc1)Nc1c(-c2ccc(C(F)(F)F)cc2)nc2ncccn12,.,.,.,5,.,.
COC(=O)[C@]12C[C@H](CC(=O)N3CCC(c4ccccc4)CC3)C(=O)N(Cc3cccc4ccccc34)C1=C[C@H](C1CCCC1)O[C@@H]2C,.,.,.,-8,.,.

# From PubChem BioAssay
